PAD4 FP inh – human PAD4 inhibitors, primary screen, biochemical, fluorescence polarization, 1536-well format; recombinant PAD4, RCA probe fluorescence polarization; inhibition, % at 6.36 µM; 0.41% of 330,000 active; Protein-arginine deiminase type-4 (Homo sapiens), Q9UM07; AID 485272, 2010;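 active = percent inhibition above a cutoff equal to the mean of all tested compounds plus 3 SD, cut at about 15% in these data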;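 note: 0% = PAD4 with RCA probe and DMSO and 100% = probe without PAD4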
GSTO1 counter – inhibitors of recombinant GSTO1, primary screen, counter-screen for RBBP9 inhibitor project, biochemical, fluorescence polarization; Glutathione S-transferase omega-1 (Homo sapiens), P78417; activity-based probe fluorescence polarization; inhibition, % at 5.96 µM; 1.1% of 300,000 active;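 active = inhibition above the campaign mean inhibition plus 3 SD, cut at about 35% in these data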;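 note: 0% = GSTO1-1 with DMSO and 100% = wells lacking GSTO1-1 enzyme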
Target sequence (P78417 whole entry, looked up): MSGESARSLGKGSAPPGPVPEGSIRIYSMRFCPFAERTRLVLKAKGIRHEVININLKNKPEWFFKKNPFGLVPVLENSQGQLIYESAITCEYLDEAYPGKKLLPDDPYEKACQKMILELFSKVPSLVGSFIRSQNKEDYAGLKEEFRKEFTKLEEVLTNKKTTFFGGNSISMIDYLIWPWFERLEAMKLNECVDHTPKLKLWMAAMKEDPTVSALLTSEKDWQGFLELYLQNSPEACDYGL
Apaf-1 inh – inhibitors of human Apaf-1 apoptosome, primary screen, biochemical, DEVD-Rh110 fluorescence, uHTS | Apoptotic protease-activating factor 1 (Homo sapiens), O14727 | AID 489030, 2010 | inhibition, % at 20 µM | reconstituted apoptosome caspase-3 activity | 0.71% of 330,000 active; active = inhibition of at least 40% at 20 µM;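 note: plate controls were DMSO wells for no effect and DEVD-CHO caspase inhibitor wells for full effect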
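detection = Rh110 fluorescence intensity | test system = biochemical Apaf-1 apoptosome reconstitution | also added = cytochrome c and DEVD-Rh110 substrate | schedule = 30 min plus 50 min, RT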
CTSL1 counter – Fasciola hepatica cathepsin L1 inhibitors, primary screen, counter-screen for PFM18AAP inhibitor project, biochemical, QFRET, fluorogenic peptide substrate. inhibition, % at 5.96 µM. 0.49% of 300,000 active. AID 1906, 2009. recombinant F. hepatica cathepsin L1, Z-Leu-Arg-MCA fluorescence;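 active = inhibition above the mean of all tested compounds plus 3 SD, set per screening campaign, cut at about 17% in these data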;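 note: 0% = plate median of test compound wells and 100% = 1 µM Z-Phe-Ala-diazomethylketone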
TDP2 inh – human TDP2 enzyme inhibitors, primary screen, biochemical, epi absorbance, recombinant enzyme | Tyrosyl-DNA phosphodiesterase 2 (Homo sapiens), O95551 | T5PNP hydrolysis, p-nitrophenol absorbance 415 nm | inhibition, % at 12.8 µM | 0.34% of 370,000 active | AID 720702, 2013;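 active = inhibition above the mean of all tested compounds plus 3 SD, set per campaign, cut at about 25% in these data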;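 note: 0% = DMSO with enzyme and 100% = buffer with substrate but no TDP2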
Target sequence (O95551 whole entry, looked up): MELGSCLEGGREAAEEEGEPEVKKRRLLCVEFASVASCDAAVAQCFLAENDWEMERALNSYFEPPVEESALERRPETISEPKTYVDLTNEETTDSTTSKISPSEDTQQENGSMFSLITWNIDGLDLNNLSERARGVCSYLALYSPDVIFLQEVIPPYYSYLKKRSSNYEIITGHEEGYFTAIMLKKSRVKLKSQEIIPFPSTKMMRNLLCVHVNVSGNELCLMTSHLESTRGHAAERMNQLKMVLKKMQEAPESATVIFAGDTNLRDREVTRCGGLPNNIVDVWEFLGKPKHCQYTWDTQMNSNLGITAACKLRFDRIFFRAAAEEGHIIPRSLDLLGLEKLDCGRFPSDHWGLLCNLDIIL
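Assay system: recombinant human TDP2 / Reagent: T5PNP substrate at 5 mM, a TopII-DNA adduct mimic / Measured by: epi absorbance from released p-nitrophenol / Evaluation: % inhibition relative to enzyme-containing and enzyme-free wells / Control set: enzyme-free and DMSO wells / Replicates: each compound tested once, singlicate / Schedule: enzyme reaction with compound for 2 h at 37 °C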
Apaf-1 inh conf2 – Apaf-1 inhibitors, single-dose retest, confirmation, biochemical, fluorescence, DEVD-Rh110, 20 µM. shares compounds with Apaf-1 inh. reconstituted apoptosome, caspase-3 DEVD-Rh110 fluorescence. inhibition, % at 20 µM. 25% of 1,800 active. AID 504614, 2011;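 active = mean inhibition of at least 40% at 20 µM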;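 note: plate controls were DMSO wells for no effect and DEVD-CHO caspase inhibitor control wells for full effect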
Rh110 interf inh – Rh110 fluorescence interference by putative Apaf-1 inhibitors, confirmation, artefact control for Apaf-1 inhibitor project, biochemical, 20 µM; quenched caspase reaction; 1,800 tested, under 10 active; activation (fluorescence interference), % at 20 µM; AID 504615, 2011; shares compounds with Apaf-1 inh;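 active = signal rise of 40% or more at 20 µM, treated as a fluorescence artifact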
Fluor interf inh – fluorescence interference of Apaf-1 inhibitor hits, dose response, artefact control for Apaf-1 inhibitor project; shares compounds with Apaf-1 inh; fluorescence interference counterscreen, Apaf-1 assay format; IC50, µM; 460 tested, under 10 active; call rule not given here
* marks the source's active call; other numbers are inactive results; nt = not tested or not shown. This is a sample that favours compounds with a hit; in the whole collection about 1.8% have one here.

SMILES	PAD4 FP inh	GSTO1 counter	Apaf-1 inh	CTSL1 counter	TDP2 inh	Apaf-1 inh conf2	Rh110 interf inh	others
CC(C)(C)C(=O)[C@@H]1[C@@H]2C(=O)N(C3CCCCC3)C(=O)[C@@H]2[C@H]2c3ccccc3C=CN12	-10	32	64*	3	-4	60*	4	Fluor interf inh=>100
N=c1n(Cc2ccc(Cl)cc2)c2ccccc2n1CC(O)COc1ccccc1 (stereo not given)	6	10	34	-1	0	nt	nt
CCOC(=O)C1Nc2ccccc2C2C(O)C(O)CC12 (stereo not given)	-5	20	66*	-2	22	18	-7
CN(C)CCOc1ccc(-c2c(-c3ccsc3)sc3ccccc23)cc1	1	nt	71*	nt	-3	24	13
O=C(OC12CCCN(C1)/C(=C/c1cccnc1)C2)c1cccc(F)c1 (stereo not given)	nt	nt	nt	nt	-4	nt	nt
NC(=O)c1snnc1-c1ccccc1	-2	7	-1	0	11	nt	nt
COC(=O)c1ccccc1S(=O)(=O)N1CCC(C(=O)OC(C)C(=O)Nc2ccc(NC(C)=O)cc2)CC1 (stereo not given)	1	4	-5	-6	0	nt	nt
Cc1ccc(NC(=O)CN(C)S(=O)(=O)c2cccs2)cc1C	0	-3	1	5	-7	nt	nt
Cc1ccc(NC(=O)c2ccc3c(=O)n4c(nc3c2)CCCCC4)nc1	1	9	14	-4	-2	nt	nt
CNC(=S)N/N=C/c1c(C(=O)OC)cnn1-c1ccc(Cl)cc1	nt	nt	nt	nt	3	nt	nt
CCCCN=C(N)NC(=O)c1ccccc1	nt	nt	nt	nt	2	nt	nt
COc1cc(OC)c2c(-c3ccccc3)cc(=O)oc2c1C(CCN1CCCC(C)C1)c1ccc2c(c1)OCO2 (stereo not given)	3	1	56*	1	-3	19	11
O=C(CO)N/N=C/c1cccc(Cl)c1Cl	2	0	-9	-6	-1	nt	nt
CC1CCN(C2=C(NS(=O)(=O)c3ccccc3)C(=O)c3ccccc3C2=O)CC1	-6	35*	60*	-3	0	34	6
CN(C)[C@H]1CCN(c2cccc3c2S(=O)(=O)N2CC[C@@H](C2)O3)C1	nt	nt	nt	nt	8	nt	nt
COc1ccc(CC(=O)OCC(=O)Nc2ccc3c(c2)OCO3)cc1OC	-7	-2	4	-4	2	nt	nt
CSc1ccc(CN(C)C(=O)CSCC(=O)Nc2cc(C)on2)cc1	-1	2	48*	0	3	36	-2
CCCCNC(=O)C[C@H]1C[C@@]2(C(=O)OC)C(=C[C@H](C(C)C)O[C@@H]2C2CC2)N(Cc2ccc(Cl)cc2Cl)C1=O	nt	nt	nt	nt	-8	nt	nt
CCCCN(CCCC)C(=S)N/N=C/c1c(C)[nH]n(-c2ccccc2)c1=O	-10	-35	57*	5	-14	-3	16
COC(=O)c1ccc2cc(OC)c(OC)cc2c1	nt	nt	nt	nt	1	nt	nt
COc1cccc(Cn2cc(COC(=O)N(C)Cc3ccccc3)nn2)c1	nt	nt	nt	nt	6	nt	nt
Cc1c(CCOC(=O)c2ccc(Cl)cc2Cl)sc[n+]1CC(=O)c1ccccc1	-5	nt	56*	nt	9	8	10
O=C(COC(=O)COc1cccc(F)c1)NCCC1=CCCCC1	2	-2	-14	-10	5	nt	nt
C[C@@H]1CNCCN1c1ccc(N2CCS(=O)(=O)CC2)c(C#N)c1	nt	nt	nt	nt	0	nt	nt
CC(c1ccccc1)C1C(C#N)=C(N)OC2=C1C(=O)CC(C)(C)C2 (stereo not given)	-4	-7	-3	0	2	nt	nt
SMILES	PAD4 FP inh	GSTO1 counter	Apaf-1 inh	CTSL1 counter	TDP2 inh	Apaf-1 inh conf2	Rh110 interf inh	others
Cn1c(CN2CCCC2)nc2cc(NC(=O)COc3ccccc3)ccc21	-3	3	53*	0	8	20	3
Cc1cc(/C=N/n2cnnc2)c(C)n1-c1ccc(OCc2ccc(Cl)cc2Cl)cc1	-3	-17	46*	3	nt	28	6
CCN(CC)CCN(C(=O)c1ccc2c(c1)CCCC2)c1nc2ccc(C)cc2s1	-10	19	51*	5	4	11	7
Cc1ccc(-c2ccc(/C=N\NC(=O)C3C(=O)NCC3c3ccccc3)o2)cc1Cl (stereo not given)	6	-15	43*	3	-11	35	14
COC(C[C@H]1O[C@@H]1C(=O)[C@H](C)OCc1ccccc1)OC	2	8	48*	74*	1	1	1
CCOC(=O)C1CCCN(C(=O)c2cccc(S(=O)(=O)N(C)c3c(C)n(C)n(-c4ccccc4)c3=O)c2)C1 (stereo not given)	-3	2	49*	-2	6	33	7
O=C1C=C(NCc2ccccc2)c2ccccc2C1=O	nt	nt	nt	nt	23	nt	nt
COc1ccc(-n2c(SCC(=O)Nc3ccc(Oc4ccccc4)cc3)nnc2-c2ccc(C)cc2)cc1	nt	nt	nt	nt	1	nt	nt
CC(=O)Nc1ccc(-c2nnc(SCC(=O)n3c4c(c5ccccc53)CCCC4)n2C)cc1	nt	nt	nt	nt	-1	nt	nt
COc1ccc(N/C=C2\CCc3ccccc3C2=O)cc1	6	25	79*	0	-7	36	16
Clc1ccc(/C=N/Nc2ncnc3ccccc23)cc1Cl	0	-17	43*	2	-1	33	14
COc1cc(OC)c2c(-c3ccccc3)cc(=O)oc2c1C(CCN1CCOCC1)c1ccc(N(C)C)cc1 (stereo not given)	4	nt	52*	nt	-6	11	-2
CCCC1CCC2(CCCN2CCOC(=O)Nc2ccccc2)CC1 (stereo not given)	nt	nt	nt	nt	6	nt	nt
Clc1ccccc1-c1nn2c(-c3ccncc3)nnc2s1	5	-1	47*	0	nt	63*	0	Fluor interf inh=>100
CCN(CC)CCN(C(=O)c1ccc2c(c1)CCCC2)c1nc2ccc(OC)cc2s1	2	17	61*	-2	15	19	7
O=C(NN=Cc1ccccc1O)C(=O)Nc1ccc(F)cc1	nt	nt	nt	nt	-3	nt	nt
Cc1cc(O)cc(=O)n1-c1cccc(C(F)(F)F)c1	nt	nt	nt	nt	1	nt	nt
CCCCCCSc1ccc(-c2nc3ccc(C)cn3c2NCc2ccccc2)cc1OC	0	-3	41*	-2	-2	21	-1
